Source: PubChem
T cruzi inh: blocks replication of Trypanosoma cruzi; inhibition, % (concentration not given with the values); AID 1885; T. cruzi beta-gal in NIH3T3, luminescence, 90 h; 1.4% of 300,000 active;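 active = mean inhibition across valid replicates above about 55%, limit read from the data; inconclusive = mean below that limit but half or more replicates reach it; inactive = mean below it, under half of replicates reach it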;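 also: signal also drops with host cell toxicity which is not excluded here; higher percent means less beta-gal luminescence so fewer parasites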
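Read-out: Parasite load inhibition, % | Test system: Mouse NIH/3T3 fibroblasts infected with β-gal-expressing T. cruzi Tulahuen C4 | Amount: 5,000 cells/well | Medium: DMEM, 2% fetal bovine serum | Signal: GalScreen β-gal luminescence, detergent lysis, 60 min | Timing: 3 h attach, ≥90 h co-culture | Also added: Tulahuen C4 trypomastigotes, 5000/well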
Lmaj promast: inhibitors of Leishmania major promastigote growth. 9% of 200,000 active. inhibition, % at 10 µM. Leishmania major promastigotes, resazurin fluorescence viability. AID 1063; in the data active = inhibition above about 50%;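 also: promastigotes grown with compound for 44 hours at 28 °C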
NALP1 yeast inh: blocks the NALP1 inflammasome reconstituted in yeast. S. cerevisiae NALP1/ASC/caspase-1 growth, X-gal OD620, 72 h. inhibition, % at 10 µM. 0.61% of 280,000 active; in the data active = inhibition mostly above about 24%, no sharp cut-off; inactive = mostly below about 32%
Calb FLC: C. albicans growth modulation with fluconazole; growth inhibition, % (no concentration beside the values); 0.57% of 300,000 active; C. albicans CaCi-2 + fluconazole, Alamar Blue growth, 48 h;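 active = growth inhibition above about 58% in most replicates, limit read from the data, passing the limit was not always enough; inconclusive = exactly half the replicates above a set limit; inactive = most replicates below a set limit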;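 also: all wells also contain fluconazole at 8 µg/ml as a sub-toxic cotreatment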
NLRP3 yeast inh: NALP3 inhibition in yeast; 0.39% of 330,000 active; Yeast reconstituted NLRP3/ASC/caspase-1, beta-gal luminescence, 24 h; AID 2825; inhibition, % at 10 µM;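 active = inhibition of 50% or more; inactive = inhibition below 50%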
PolyA inhibitor: inhibitors of polyadenylation in S. cerevisiae; S. cerevisiae SKY197-pL101 polyadenylation reporter, beta-gal luminescence; efflux-impaired pdr1/pdr3 knockout yeast; score 100 = 6 SD above DMSO; activity score, % at 12 µM; 0.02% of 300,000 active; AID 1875;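 active = lowest replicate activity score at least 50, where 100 means six control SD above control mean; inconclusive = lowest score under 50 but half or more replicates reach 50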;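 also: yeast exposed to compound for 9 h at 30 °C; higher score means more reporter readthrough which indicates perturbed polyadenylation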
A number is an active result; 0 = inactive; ? = inconclusive; - = no result shown. The full list was thinned out, with hits kept by preference.

SMILES	T cruzi inh	Lmaj promast	NALP1 yeast inh	Calb FLC	NLRP3 yeast inh	PolyA inhibitor
Clc1ccc(CNCCC2=CCCCC2)cc1	0	90	0	0	0	0
CCN(CC)c1ccc(S(=O)(=O)N2CCCCC2)cc1NC(=O)CN1C(=O)NC2(CCCC2)C1=O	0	-	-	0	0	0
CN(C)CCCNC(=O)COc1ccc(Br)cc1Cl	0	91	0	0	0	0
CC(=O)N1CCc2cc(Br)cc(S(=O)(=O)NCCCN3CCC(C)CC3)c21	-	98.6	0	-	0	-
O=C(CN1c2ccccc2S(=O)(=O)c2ccccc21)Nc1ccccc1F	0	-	0	0	0	0
COc1ccc2c(c1)-c1c(ssc1=S)C(C)(C)N2S(=O)(=O)c1ccc(C)cc1	0	92	0	0	0	0
COc1ccc(S(=O)(=O)N2CCCCCC2)cc1C(=O)N(C)Cc1ccc(OC)c(OC)c1OC	0	-	-	0	0	0
CC(=O)NCCn1c(SCC(=O)NCCC2=CCCCC2)nc2ccccc2c1=O	0	0	0	0	0	0
Cc1cc(C(=O)NC2CC(C)(C)Cc3c2cnn3-c2ccccc2)n(C)n1 (configuration not stated)	0	-	0	0	0	0
Cc1nnc(Nc2ccc(F)cc2)c2ccccc12	0	-	0	0	0	0
COc1ccc(OC)c(Nc2nc(-c3sc(NC(=O)CC(C)C)nc3C)cs2)c1	0	81	0	0	0	0
O=C(Nc1cccc(F)c1)N1CCN(C/C=C/c2ccccc2)CC1	0	68.3	0	0	0	0
C/C(=N\NC(=O)Nc1ccccc1)c1ccc2ccccc2c1	0	0	0	0	0	0
Cc1nn(-c2ccc(F)cc2)c(C)c1NS(=O)(=O)c1ccc(Cl)cc1	0	0	0	0	0	0
Nc1c(Cl)ncnc1N/N=C/c1ccccn1	-	100	94	-	-	-
COc1ccc(Cc2nnc(SCC(=O)NC3(C#N)CCCCC3)n2N)cc1	0	-	-	0	0	0
C=CCc1ccccc1OCC(O)CN1CCN(c2ccc(C)cc2)CC1 (configuration not stated)	0	69	0	0	0	0
CCOc1ccc2nc(-c3ccccc3)[nH]c2c1	0	0	0	0	0	0
CC(C)c1ccc(NC(=O)C2CCN(C(=O)[C@@H]3Cc4ccccc4CN3)CC2)cc1	0	-	32	0	0	0
Cc1cccc2[nH]c3c(N4CCC5(CC4)OCCO5)ncnc3c12	0	0	0	0	0	0
CCCCCCOc1ccc(/C(N)=N/O)cc1	0	86.5	0	0	0	0
CC(C)(C)OC(=O)COc1cc(OCC(=O)OC(C)(C)C)c2c(=O)cc(-c3ccccc3)oc2c1	-	50	0	-	0	-
O=S(=O)(c1ccc(Br)cc1)N1CCCN(Cc2cccc(F)c2)CC1	0	85.6	0	0	0	0
Cc1sc2nc(CN3CCCC3)nc(Cl)c2c1C	0	86.2	0	0	0	0
Nc1nnnn1/N=C/c1ccc(Cl)cc1	0	-	0	0	0	0
SMILES	T cruzi inh	Lmaj promast	NALP1 yeast inh	Calb FLC	NLRP3 yeast inh	PolyA inhibitor
CC(=O)Nc1nnc(SCC(=O)N2CCc3ccccc32)s1	0	-	0	0	0	0
CCCN1CCC(NC(=O)Nc2cc(Cl)ccc2OC)CC1	0	0	0	0	0	0
O=C(NC(Cc1ccccc1)C(=O)O)c1ccccc1 (configuration not stated)	-	0	0	?	0	0
Cc1nn(CC(=O)NCCC2=CCCCC2)c(C)c1S(=O)(=O)N(C)C	-	-	-	-	0	-
Cc1ccc(S(=O)OCC(=O)Nc2cc(Cl)ccc2N2CCOCC2)cc1 (configuration not stated)	0	99	0	0	0	0
Brc1ccc(-c2nnc3sc(CNCc4ccc5c(c4)OCO5)cn23)cc1	0	85	0	0	0	0
O=C(NC(=S)NNC(=O)c1ccccc1O)c1ccc([N+](=O)[O-])cc1	0	-	0	0	0	0
CCC(Oc1cc(Cl)ccc1Cl)C(=O)NN1C(=O)C2C3CCC(C3=C(C)C)C2C1=O (configuration not stated)	0	98	0	0	0	0
Cc1noc(C)c1S(=O)(=O)N1CCC(C(=O)NC2CCCc3ccccc32)CC1 (configuration not stated)	0	60	0	0	0	0
NC(N)=Nc1nc(-c2ccccc2)c2cc(F)ccc2n1	0	100	0	0	0	0
Cc1ccc(NC(=O)c2cccc(S(=O)(=O)N3CCN(C)CC3)c2)cc1F	0	-	0	0	0	0
CCCNC(=O)c1ccc2c(=O)c(O)c(-c3ccc(F)cc3)[nH]c2c1	0	-	-	89	0	0
CCOC(=O)N1CCN(CC(O)COc2ccc(CC)cc2)CC1 (configuration not stated)	0	-	0	0	0	0
CCc1nc2ccc(C(=O)N(C)CC(=O)Nc3cccc(F)c3)cc2nc1CC	-	-	-	-	0	-
Nc1nc(-c2ccccc2)c(N=Nc2ccccc2Cl)s1	0	0	0	101.1	0	0
CCCn1c(SCC(=O)NCc2ccc(Cl)cc2)n[nH]c1=O	0	0	0	0	0	0
COC(=O)C1=CN(c2ccc(OC)cc2)C=C(C(=O)OC)C1c1ccc([N+](=O)[O-])cc1	60	-	0	0	0	0
O=C1CCCCC/C1=N/Nc1ccc(OCc2ccccc2)cc1	0	-	0	94.1	0	0
Cn1ccnc1Sc1nc2ccccc2nc1NS(=O)(=O)c1ccccc1	0	0	0	0	0	0
CN(C)c1ccc(C(CNC(=O)Cc2cccc3ccccc23)N(C)C)cc1 (configuration not stated)	0	-	0	0	0	0
O=C(COC(=O)/C(=C/c1cccs1)c1cccs1)NC(c1ccccc1)c1ccccc1	0	97	0	0	0	0
Cc1cc(S(=O)(=O)NCCCN2CCOCC2)ccc1F	0	91	0	0	0	0
O=C(/C=C/c1cccs1)c1cc(Br)ccc1OC(=O)N1CCOCC1	0	72	0	0	0	0
Cc1ccc(N=C(NO)c2nonc2N)c(C)c1	0	0	0	0	0	0
